Experimental findings from ChEMBL document CHEMBL1150348, “Design and synthesis of FAJANU: a de novo C(2) symmetric cyclopeptide family” (2008) are described below.

Common to all, as to type: functional
One experiment has as its system HT-29. Put plainly: Cytotoxicity against human HT29 cells after 72 hrs by SRB assay. The following applies: HT-29, 72 h. A digest of the protocol:
(§1)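 SRB colorimetric growth assay: cells seeded at 5 × 10^3 cells/well in RPMI, grown drug-free 18 h to attach, then samples added (dissolved in DMSO–H2O 3:7) for 72 h exposure. Fixed with cold 50% TCA 60 min at 4 °C, stained with 0.4% SRB in 1% acetic acid 10 min at room temperature, washed, bound dye solubilized in Tris, absorbance read at 490 nm; GI50 derived.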
Background: Sulforhodamine B stains cellular protein and so reports cell mass.

A further experiment concerns A549. The experiment is described as follows: Cytotoxicity against human A549 cells after 72 hrs by SRB assay. The following applies: A549, 72 h. A digest of the protocol:
as §1

A further experiment deals with MDA-MB-231. The experiment is described as follows: Cytotoxicity against human MDA-MB-231 cells after 72 hrs by SRB assay. The settings on record: MDA-MB-231, 72 h. A digest of the protocol: as §1

Structures are written as SMILES. Where a SMILES comes first, the peptide text is derived from it. Bridges are numbered along the chain shown (N, C = ends). Roman numbers before positions name the chains, in order. [ ]: non-standard residue; d: D form. The star is where a group is joined. Quinoxaline2carbonyl = O=C(c1cnc2ccccc2n1)*; Quinaldoyl(3-OH) = O=C(c1nc2ccccc2cc1O)*; Quinaldoyl = O=C(c1ccc2ccccc2n1)*; NMeF = CN[C@@H](Cc1ccccc1)C(=O)O; NMeL = CN[C@@H](CC(C)C)C(=O)O; X1 = O=C(c1cc(=O)c2ccccc2o1)*; NMeA = CN[C@@H](C)C(=O)O; Orn = NCCC[C@H](N)C(=O)O; Dap = NC[C@H](N)C(=O)O; Sar = CNCC(=O)O

As to `CC(C)C[C@@H](C(=O)N[C@H]1COC(=O)[C@H](Cc2ccccc2)N(C)C(=O)[C@H](CC(C)C)N(C)C(=O)[C@@H](NC(=O)[C@H](CC(C)C)N(C)C)COC(=O)[C@H](Cc2ccccc2)N(C)C(=O)[C@H](CC(C)C)N(C)C1=O)N(C)C`, the GI50 (in general, the concentration that inhibits growth by half) in the experiment with HT-29 is 640 nM; with A549, 2900 nM; in the experiment with MDA-MB-231, 1230 nM.

On to `CC(C)C[C@H]1C(=O)NC[C@H](NC(=O)c2ccc3ccccc3n2)C(=O)N(C)[C@@H](CC(C)C)C(=O)N(C)CC(=O)N(C)[C@@H](CC(C)C)C(=O)NC[C@H](NC(=O)c2ccc3ccccc3n2)C(=O)N(C)[C@@H](CC(C)C)C(=O)N(C)CC(=O)N1C` (I: Quinaldoyl-[Dap][NMeL][Sar][NMeL] / II: Quinaldoyl-[Dap][NMeL][Sar][NMeL]; amide I:1-II:C, I:C-II:1), for which the GI50 in the experiment on HT-29 came to 500 nM; in the experiment with A549, 570 nM; in the experiment on MDA-MB-231 it was 640 nM.

With `CC(C)C[C@H]1C(=O)NCCC[C@H](NC(=O)c2ccc3ccccc3n2)C(=O)N(C)[C@@H](CC(C)C)C(=O)N(C)CC(=O)N(C)[C@@H](CC(C)C)C(=O)NCCC[C@H](NC(=O)c2ccc3ccccc3n2)C(=O)N(C)[C@@H](CC(C)C)C(=O)N(C)CC(=O)N1C` (I: Quinaldoyl-[Orn][NMeL][Sar][NMeL] / II: Quinaldoyl-[Orn][NMeL][Sar][NMeL]; amide I:1-II:C, I:C-II:1), the GI50 with HT-29 was determined as 2440 nM; with A549, 2940 nM; with MDA-MB-231, 5800 nM.

In the case of `CC(C)C[C@H]1C(=O)NC[C@H](NC(=O)c2cnc3ccccc3n2)C(=O)N(C)[C@@H](CC(C)C)C(=O)N(C)CC(=O)N(C)[C@@H](CC(C)C)C(=O)NC[C@H](NC(=O)c2cnc3ccccc3n2)C(=O)N(C)[C@@H](CC(C)C)C(=O)N(C)CC(=O)N1C` (I: Quinoxaline2carbonyl-[Dap][NMeL][Sar][NMeL] / II: Quinoxaline2carbonyl-[Dap][NMeL][Sar][NMeL]; amide I:1-II:C, I:C-II:1), the GI50 in the experiment with HT-29 is 1230 nM; in the experiment with A549 it was 1410 nM; in the experiment on MDA-MB-231, 1670 nM.

Consider `CC(C)C[C@H]1C(=O)NC[C@H](NC(=O)c2nc3ccccc3cc2O)C(=O)N(C)[C@@H](CC(C)C)C(=O)N(C)CC(=O)N(C)[C@@H](CC(C)C)C(=O)NC[C@H](NC(=O)c2nc3ccccc3cc2O)C(=O)N(C)[C@@H](CC(C)C)C(=O)N(C)CC(=O)N1C` (I: {Quinaldoyl(3-OH)}-[Dap][NMeL][Sar][NMeL] / II: {Quinaldoyl(3-OH)}-[Dap][NMeL][Sar][NMeL]; amide I:1-II:C, I:C-II:1), for which the GI50 in the experiment with HT-29 was determined as 3430 nM; in the experiment on A549 it was 2400 nM.

Consider `CC(C)C[C@H]1C(=O)NC[C@H](NC(=O)c2ccc3ccccc3n2)C(=O)N(C)[C@@H](CC(C)C)C(=O)NCC(=O)N(C)[C@@H](CC(C)C)C(=O)NC[C@H](NC(=O)c2ccc3ccccc3n2)C(=O)N(C)[C@@H](CC(C)C)C(=O)NCC(=O)N1C` (I: Quinaldoyl-[Dap][NMeL]G[NMeL] / II: Quinaldoyl-[Dap][NMeL]G[NMeL]; amide I:1-II:C, I:C-II:1), for which the GI50 in the experiment on HT-29 was determined as 620 nM; in the experiment on A549, 1180 nM; in the experiment with MDA-MB-231, 550 nM.

`CC(C)C[C@H]1C(=O)NC[C@H](NC(=O)c2cc(=O)c3ccccc3o2)C(=O)N(C)[C@@H](CC(C)C)C(=O)N(C)CC(=O)N(C)[C@@H](CC(C)C)C(=O)NC[C@H](NC(=O)c2cc(=O)c3ccccc3o2)C(=O)N(C)[C@@H](CC(C)C)C(=O)N(C)CC(=O)N1C` (I: X1-[Dap][NMeL][Sar][NMeL] / II: X1-[Dap][NMeL][Sar][NMeL]; amide I:1-II:C, I:C-II:1): the GI50 in the experiment with HT-29 came to 2910 nM; in the experiment with MDA-MB-231 it was 2310 nM.

Take `CC(C)C[C@H]1C(=O)NC[C@H](NC(=O)c2ccc3ccccc3n2)C(=O)N(C)[C@@H](CC(C)C)C(=O)N(C)CC(=O)N(C)[C@@H](CC(C)C)C(=O)OC[C@H](NC(=O)c2ccc3ccccc3n2)C(=O)N(C)[C@@H](CC(C)C)C(=O)N(C)CC(=O)N1C` (I: Quinaldoyl-[Dap][NMeL][Sar][NMeL] / II: Quinaldoyl-S[NMeL][Sar][NMeL]; amide I:1-II:C; ester I:C-II:1): the GI50 with HT-29 turned out to be 1230 nM; in the experiment on A549, 2760 nM; in the experiment on MDA-MB-231, 1160 nM.

As to `CC(C)C[C@@H](C(=O)N[C@H]1CNC(=O)[C@H](Cc2ccccc2)N(C)C(=O)[C@H](CC(C)C)N(C)C(=O)[C@@H](NC(=O)[C@H](CC(C)C)N(C)C)CNC(=O)[C@H](Cc2ccccc2)N(C)C(=O)[C@H](CC(C)C)N(C)C1=O)N(C)C`, the GI50 came out at 650 nM in the experiment with HT-29, 2860 nM in the experiment with A549 and 710 nM in the experiment with MDA-MB-231.

Regarding `CC(C)C[C@H]1C(=O)N(C)CC(=O)N(C)[C@@H](C)C(=O)NC[C@H](NC(=O)c2ccc3ccccc3n2)C(=O)N(C)[C@@H](CC(C)C)C(=O)N(C)CC(=O)N(C)[C@@H](C)C(=O)NC[C@H](NC(=O)c2ccc3ccccc3n2)C(=O)N1C` (I: Quinaldoyl-[Dap][NMeL][Sar][NMeA] / II: Quinaldoyl-[Dap][NMeL][Sar][NMeA]; amide I:1-II:C, I:C-II:1), the results for the concentration for 50% growth inhibition (GI50) with HT-29 and in the experiment with MDA-MB-231 were 3530 nM and 5340 nM, respectively.

`CC(C)C[C@H]1C(=O)NCCCC[C@H](NC(=O)c2ccc3ccccc3n2)C(=O)N(C)[C@@H](CC(C)C)C(=O)N(C)CC(=O)N(C)[C@@H](CC(C)C)C(=O)NCCCC[C@H](NC(=O)c2ccc3ccccc3n2)C(=O)N(C)[C@@H](CC(C)C)C(=O)N(C)CC(=O)N1C` (I: Quinaldoyl-K[NMeL][Sar][NMeL] / II: Quinaldoyl-K[NMeL][Sar][NMeL]; amide I:1-II:C, I:C-II:1): the GI50 in the experiment on A549 was determined as 3940 nM. In other words, the single-digit micromolar range.

On to `CC(C)C[C@H]1C(=O)N(C)CC(=O)N(C)[C@@H](Cc2ccccc2)C(=O)NC[C@H](NC(=O)c2ccc3ccccc3n2)C(=O)N(C)[C@@H](CC(C)C)C(=O)N(C)CC(=O)N(C)[C@@H](Cc2ccccc2)C(=O)NC[C@H](NC(=O)c2ccc3ccccc3n2)C(=O)N1C` (I: Quinaldoyl-[Dap][NMeL][Sar][NMeF] / II: Quinaldoyl-[Dap][NMeL][Sar][NMeF]; amide I:1-II:C, I:C-II:1), for which the GI50 is 4080 nM in the experiment with HT-29 and 4160 nM in the experiment with A549.
